In data set [1] the test system is Plasmodium yoelii. Description: Antimalarial activity as reduced parasitaemia (%) against multidrug-resistant Plasmodium yoelii infected Swiss mice (Mus musculus) at 48 mg/kg peroral dose after 4 days. Format: functional. Set-up: scale not given: the % may be the effect or the level left. The note with it: route oral. In outline: (§1)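 Colony-bred Swiss mice (25 ± 1 g) inoculated with 1×10^6 parasitized RBC on day 0, five per dose group. Dosed orally in groundnut oil (0.1 ml), days 0–3, as two divided doses daily. Parasitaemia read from thin blood smears. Day-4 suppression = [(C−T)/C]×100 against the control group; 100% means parasites below the detection limit. β-Arteether was the positive control.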

Data set [2] has as its system Mus musculus. Description: Survival of multidrug-resistant Plasmodium yoelii infected Swiss mice (Mus musculus) at 48 mg/kg, perorally after 28 days. Format: ADME, organism-based. On the set-up: dose 48 mg/kg, route oral. The note with it: in vivo, po, 672 h. In short, it runs like this:
(§2)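 Swiss mice (25 ± 1 g) infected on day 0 with 1×10^6 parasitized RBC, five per dose. Given the drug orally in groundnut oil (0.1 ml), split into two daily doses on days 0–3. Parasitaemia followed by thin blood smears from day 4 to 28. Mice surviving beyond day 28 were scored as protected, expressed as the percent of treated mice. β-Arteether was the positive control.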

Data set [3] has as its system Plasmodium yoelii. Description: Antimalarial activity as reduced parasitaemia (%) against multidrug-resistant Plasmodium yoelii infected Swiss mice (Mus musculus) at 24 mg/kg peroral dose after 4 days. The format is functional. On the set-up: scale not given: the % may be the effect or the level left. The note with it: route oral.
Data set [4] has as its system Mus musculus. Description: Survival of multidrug-resistant Plasmodium yoelii infected Swiss mice (Mus musculus) at 96 mg/kg, perorally after 28 days. Format: ADME, organism-based. On the set-up: dose 96 mg/kg, route oral. Conditions: in vivo, po, 672 h; call rule not given here. In outline: as §2
Data set [5] has as its system Plasmodium yoelii. Description: Antimalarial activity as reduced parasitaemia (%) against multidrug-resistant Plasmodium yoelii infected Swiss mice (Mus musculus) at 96 mg/kg peroral dose after 4 days. Format: functional. The note with it: route oral. Set-up: scale not given: the % may be the effect or the level left. In outline:
as §1

SMILES strings stand for the structures.

With `CCO[C@H]1O[C@@H]2O[C@@]3(C)CC[C@H]4[C@H](C)CC[C@@H]([C@H]1C)[C@@]24OO3` [ARTEMOTIL], the Activity in the data set with Plasmodium yoelii [1] is on record as 100%; in the data set with Mus musculus [2] it was “Active”; in the data set on Plasmodium yoelii [3] it was 100%.
As for `C=C(c1ccc(Cl)cc1)C1COC2(CC[C@@]3(C)C(CC[C@@H]4[C@@H]3CC[C@@]3(C)[C@H]4OCC34CC[C@@H](C)CO4)C2)OO1` (stereo partly specified), the Activity entry is reported as “Not Active” in the data set with Mus musculus [4] and 71.7% with Plasmodium yoelii [5].
As for `C=C(c1ccc(F)cc1)C1COC2(CC[C@@]3(C)C(CC[C@H]4[C@@H]5CC[C@H]([C@H](C)CCCC(C)C)[C@@]5(C)CC[C@@H]43)C2)OO1` (stereo partly specified), the Activity entry is recorded as “Not Active” with Mus musculus [4] and 14.8% in the data set with Plasmodium yoelii [5].
For `C=C(c1ccc(C)cc1)C1COC2(CC[C@@]3(C)C(CC[C@H]4[C@@H]5CC[C@H]([C@H](C)CCCC(C)C)[C@@]5(C)CC[C@@H]43)C2)OO1` (stereo partly specified), the values for the Activity result in the data set on Mus musculus [4] and with Plasmodium yoelii [5] were “Not Active” and 27.4%, respectively.
As to `C=C(c1ccc(Br)cc1)C1COC2(CC[C@@]3(C)C(CC[C@H]4[C@@H]5CC[C@H]([C@H](C)CCCC(C)C)[C@@]5(C)CC[C@@H]43)C2)OO1` (stereo partly specified), the Activity result in the data set with Mus musculus [4] is recorded as “Not Active”; with Plasmodium yoelii [5], 26.1%.
Regarding `C=C(c1ccc(C)cc1)C1COC2(CC[C@@]3(C)C(CC[C@H]4[C@@H]5CC[C@H](C(C)=O)[C@@]5(C)CC[C@@H]43)C2)OO1` (stereo partly specified), the Activity in the data set on Plasmodium yoelii [1] and with Plasmodium yoelii [5] was 100% each time.
On to `C=C(c1ccc(Cl)cc1)C1COC2(CC[C@@]3(C)C(CC[C@H]4[C@@H]5CC[C@H]([C@H](C)CCCC(C)C)[C@@]5(C)CC[C@@H]43)C2)OO1` (stereo partly specified), for which the Activity result with Mus musculus [4] is reported as “Not Active”; with Plasmodium yoelii [5] it was 43.4%.
For `C=C(c1ccc(OC)cc1)C1COC2(CC[C@@]3(C)C(CC[C@@H]4[C@@H]3CC[C@@]3(C)[C@H]4OCC34CC[C@@H](C)CO4)C2)OO1` (stereo partly specified), the Activity entry with Mus musculus [4] is on record as “Not Active”; in the data set on Plasmodium yoelii [5], 36.1%.
In the case of `C=C(c1ccc(F)cc1)C1COC2(CC[C@@]3(C)C(CC[C@H]4[C@@H]5CC[C@H](C(C)=O)[C@@]5(C)CC[C@@H]43)C2)OO1` (stereo partly specified), the Activity in the data set on Plasmodium yoelii [1] and in the data set with Plasmodium yoelii [5] was 100% each time.
With `C=C(c1ccc(Br)cc1)C1COC2(CC[C@@]3(C)C(CC[C@H]4[C@@H]5CC[C@H](C(C)=O)[C@@]5(C)CC[C@@H]43)C2)OO1` (stereo partly specified), the Activity in the data set with Plasmodium yoelii [1] and in the data set on Plasmodium yoelii [5] was 100% each time.
With `C=C(c1ccc(Cl)cc1)C1COC2(CC[C@@]3(C)C(CC[C@H]4[C@@H]5CC[C@H](C(C)=O)[C@@]5(C)CC[C@@H]43)C2)OO1` (stereo partly specified), the Activity with Plasmodium yoelii [1] and in the data set on Plasmodium yoelii [5] was 100% in each case.
`C=C(c1ccccc1)C1COC2(CC[C@@]3(C)C(CC[C@H]4[C@@H]5CC[C@H](C(C)=O)[C@@]5(C)CC[C@@H]43)C2)OO1` (stereo partly specified): the Activity in the data set on Plasmodium yoelii [1] and in the data set with Plasmodium yoelii [5] was 100% throughout.
Turning to `C=C(c1ccc(F)cc1)C1COC2(CC[C@@]3(C)C(CC[C@@H]4[C@@H]3CC[C@@]3(C)[C@H]4OCC34CC[C@@H](C)CO4)C2)OO1` (stereo partly specified), the Activity result in the data set on Mus musculus [4] is “Not Active”; in the data set on Plasmodium yoelii [5], 45.1%.
For the compound `C=C(c1ccccc1)C1COC2(CC[C@@]3(C)C(CC[C@@H]4[C@@H]3CC[C@]3(C)C([C@H](C)CCCC(C)C)CC[C@@H]43)C2)OO1` (stereo partly specified), the figures for the Activity entry with Mus musculus [4] and with Plasmodium yoelii [5] were “Not Active” and 73%, respectively.
As for `C=C(c1ccc(OC)cc1)C1COC2(CC[C@@]3(C)C(CC[C@H]4[C@@H]5CC[C@H]([C@H](C)CCCC(C)C)[C@@]5(C)CC[C@@H]43)C2)OO1` (stereo partly specified), the Activity result is listed as “Not Active” with Mus musculus [4] and 53.5% in the data set with Plasmodium yoelii [5].
Turning to `C=C(c1ccc(C)cc1)C1COC2(CC[C@@]3(C)C(CC[C@@H]4[C@@H]3CC[C@@]3(C)[C@H]4OCC34CC[C@@H](C)CO4)C2)OO1` (stereo partly specified), the Activity result in the data set with Mus musculus [4] was “Not Active”; with Plasmodium yoelii [5], 50.7%.
As to `C=C(c1ccc(OC)cc1)C1COC2(CC[C@@]3(C)C(CC[C@H]4[C@@H]5CC[C@H](C(C)=O)[C@@]5(C)CC[C@@H]43)C2)OO1` (stereo partly specified), the results for the Activity result in the data set with Mus musculus [4], in the data set on Plasmodium yoelii [1] and in the data set with Plasmodium yoelii [5] were “Active”, 100% and 100%, respectively.

The values are drawn from ChEMBL document CHEMBL1149549, “Orally active antimalarials: synthesis and bioevaluation of a new series of steroid-based 1,2,4-trioxanes against multi-drug resistant malaria in mice” (Bioorg Med Chem Lett, 2007).
